Screening results from PubChem.
A selection: hits, their analogues and other compounds. The true share with any hit is near 3.4%.
MDM2 E3 inh: inhibitors of human Mdm2 E3 ubiquitin ligase. Q00987. cell-based MDM2 ubiquitination luciferase reporter, 2 h; 0 = plate control, 100 = twice control, blank-subtracted. signal enhancement, % at 5 µM. 210,000 compounds, 0.11% hits;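 active = signal enhancement of 30% or more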;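 also: luminescence tracks abundance of the self-degrading MDM2-luciferase fusion protein; higher signal means inhibition of MDM2 E3 ligase activity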
Target sequence (Q00987 whole entry, looked up, the tested form may be a part): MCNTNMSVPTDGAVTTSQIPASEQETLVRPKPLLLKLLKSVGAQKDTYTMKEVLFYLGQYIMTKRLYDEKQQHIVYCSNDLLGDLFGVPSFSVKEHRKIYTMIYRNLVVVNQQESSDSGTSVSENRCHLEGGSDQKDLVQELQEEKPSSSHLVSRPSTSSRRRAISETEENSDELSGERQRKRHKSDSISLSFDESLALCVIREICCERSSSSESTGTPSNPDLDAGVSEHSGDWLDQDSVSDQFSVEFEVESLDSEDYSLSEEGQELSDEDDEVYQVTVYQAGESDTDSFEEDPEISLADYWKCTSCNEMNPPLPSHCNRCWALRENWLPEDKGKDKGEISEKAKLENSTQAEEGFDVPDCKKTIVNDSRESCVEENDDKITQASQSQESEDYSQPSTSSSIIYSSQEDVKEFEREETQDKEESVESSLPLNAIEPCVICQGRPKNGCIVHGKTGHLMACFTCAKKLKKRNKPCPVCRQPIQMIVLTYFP
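Assay system: stable mammalian line carrying autodegrading MDM2–luciferase fusion reporter; Input: 2000 cells in each well; Compound dosing: single-point 5 µM; Schedule: 2 h compound exposure at 37 °C; Signal: SteadyLite luciferase luminescence after 15 min room-temperature reagent incubation; Evaluation: % luminescence enhancement versus blank-corrected plate control mean; Benchmarks: plate controls and plate blanks.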
PKD1 inh: inhibitors of human PKD1 kinase. Q15139. PKD1 kinase fluorescence polarization assay. inhibition, % (no concentration beside the values). 200,000 compounds, 0.056% hits. AID 797; in the data active = inhibition above about 50%
KCC2 mod: modulators of human KCC2 chloride dependent transport. Q9H2X9. KCC2 cells, thallium flux FluoZin-2 fluorescence. B-score of Tl+ flux slope (higher = more flux/activation; lower = inhibition) at 10 µM. 190,000 compounds, 2.2% hits. AID 1456;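 active = thallium flux slope and its plate-corrected score both differing from the plate sample mean at a set confidence after two filtering rounds, in either direction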;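 also: slope of fluorescence scaled to starting intensity during 10 to 20 s after thallium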
p97 ATPase inh: human p97 ATPase inhibition; P55072; recombinant p97 ATPase, Kinase-Glo ATP luminescence, 3 h; inhibition, % at 8 µM; 220,000 compounds, 0.42% hits; AID 1481; in the data active = inhibition above about 15%;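 also: 0% = DMSO vehicle and 100% = wells lacking enzyme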
ROMK mod: human ROMK K+ channel modulation, primary screen; 130,000 compounds, 2% hits; Tet-inducible ROMK, thallium flux fluorescence; actives lie on both sides; B-score at 10 µM; AID 1918; P48048;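 active = signal ratio slope over the read window, or its plate-corrected B-score, at least 3 SD from the plate mean, either direction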;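 also: B-score of the F/F0 ratio slope over 7 to 12 s after thallium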
DTT redox prof: compounds producing H2O2 with reducing agent – biochemical, NIH compound library profiling, artefact control for MLSCN library redox annotation, primary screen. DTT-dependent redox cycling H2O2, phenol red/HRP absorbance; 100% = 100 µM peroxide control, 0% = buffer. activation, % at 10 µM. 200,000 compounds, 0.03% hits;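 active = activation of at least 50% relative to the plate's high and low controls in the primary single-dose screen; inactive = activation below 50%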;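 also: compound incubated with DTT at 0.8 mM final as the reducing agent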
Numbers without * were called inactive; x = not tested or not shown.

SMILES	MDM2 E3 inh	PKD1 inh	KCC2 mod	p97 ATPase inh	ROMK mod	DTT redox prof
O=C(NCc1ccncc1)C1CCCCC1	-24	1	0.78	10	0.61	0
O=C(CSc1nnc(Cc2ccccc2)n1-c1cccc(Cl)c1)NNC(=O)Cc1ccccc1	13	0	0.44	9	x	0
CCc1ccc(/C=C/C(=O)c2cc(Br)ccc(=O)c2O)cc1	-7	-7	8*	4	1.5	1
CCn1c(Oc2ccc(F)cc2)nc2c1c(=O)n(C)c(=O)n2C	-2	-1	0.18	4	-0.66	-1
N#C/C(=C\c1ccc(C#N)cc1)C(=O)c1ccccc1	-2	x	-0.22	4	x	x
COc1ccc(CNC(=O)c2cc3c(=O)n4ccccc4nc3n(Cc3ccco3)c2=N)cc1	x	-3	1.1	35*	x	2
CS(=O)(=O)N1N=C(c2cccs2)CC1c1ccccc1 (centres undefined)	-2	x	-0.067	-2	x	x
COc1c(C)cc(S(=O)(=O)NC2CC(C)(C)NC(C)(C)C2)c(C)c1C	-7	2	-1.3	-5	x	0
O=C(N/N=C/c1ccccc1)c1n[nH]c2c1CCCC2	-43	-6	-0.03	-4	0.014	0
CC(=O)Nc1ccc(NC(=O)Cc2sc(-c3cccnc3)nc2-c2ccc(C)cc2)cc1	-15	16	0.033	15*	0.78	0
COc1cccc2sc(NN)nc12	-18	-7	0.79	-3	0.26	0
O=C(c1ccco1)c1nc2c(n1O)CCCCC2	-7	2	0.33	-2	0.52	2
CCC/C(=N/NC(=O)c1cccc(Cl)c1)c1ccccc1	-2	-3	12*	4	-0.34	0
O=C(NC(=S)N1CCN(c2ccc(C(F)(F)F)cc2[N+](=O)[O-])CC1)c1cccs1	-12	-1	64*	-3	x	0
O=S(=O)(c1ccc(Cl)c(Cl)c1)c1snnc1-c1ccccc1	-17	4	-0.55	23*	-0.49	0
CCN(CC)c1nc(SCC(=O)O)nc(N(CC)CC)n1	-17	-8	x	15*	0.0057	1
NC(=S)N/N=C1/CCSc2ccc3ccccc3c21	-14	-2	4.4*	-5	-3.2*	1
COc1ccc(C)cc1NC(=O)C(=O)NNC(=O)COc1ccc(Cl)cc1	-10	-6	78*	7	7.1*	0
COc1cc(NC(=O)c2ccc(Cl)cc2)c(OC)cc1NC(=O)CN1CCOCC1	-11	15	-5.2*	4	0.39	2
O=C(NC(=S)Nc1ccc(N2CCCCC2)c(Cl)c1)c1cccs1	x	3	32*	-2	x	3
COc1ccc(CCn2c(-c3ccc(OC)cc3)nc3c(c(=O)c4ccccc4n3C)c2=O)cc1	-2	x	0.059	0	0.058	x
CC1=NN(c2ccccc2)C(=O)/C1=C\c1cc(C)n(-c2ccccc2)c1C	-6	-3	-0.44	-4	x	1
CC(C)c1ccc2[nH]c(O)c(N=NC(=O)c3cccc(S(=O)(=O)Nc4ccccc4Cl)c3)c2c1	-14	-5	0.14	6	0.51	0
CCCOc1ccc(-c2nc(-c3ccc(N)cc3)cs2)cc1	x	x	0.66	-1	x	x
Cc1cccc(-n2c(SCN3C(=O)c4ccccc4C3=O)nc3ccccc3c2=O)c1	-11	1	0.86	-1	x	0
SMILES	MDM2 E3 inh	PKD1 inh	KCC2 mod	p97 ATPase inh	ROMK mod	DTT redox prof
CCOc1ccc(N(CC(=O)NCc2ccco2)S(C)(=O)=O)cc1	-12	-9	1.2	-1	x	3
O=C(COC(=O)c1cc(S(=O)(=O)N2CCCC2)ccc1O)Nc1ccc(S(=O)(=O)N2CCOCC2)cc1	5	x	0.91	7	x	x
CCCN(CCC)C(=S)NC(=O)c1ccc(Cl)cc1Cl	8	1	42*	1	x	-4
CN1CCOCCOCCOCCN(C)C1=S	4	0	0.2	3	0.72	0
Cc1ccc(-c2csc(=S)[nH]2)cc1	0	-1	100*	1	10*	0
Cc1cc(C)c(S(=O)(=O)c2ccccc2)c(OC(=O)c2cc(F)c(F)cc2Cl)n1	35*	3	-0.0032	-5	x	-5
CC(=O)Cc1nsc(Nc2ccc(C)cc2)n1	38*	-1	0.49	0	0.43	0
O=C(COc1ccccc1)N1CCNC1=O	-18	-5	-0.22	4	-0.27	3
Cc1cc(/C=C(\C#N)C(=O)Nc2ccc(Cl)cc2)c(C)n1-c1ccc(N2CCOCC2)c([N+](=O)[O-])c1	-33	15	-1.7	-1	-0.67	-1
